Measured values taken from ChEMBL document CHEMBL3621107, “Ring fusion strategy for synthesis and lead optimization of sulfur-substituted anthra[1,2-c][1,2,5]thiadiazole-6,11-dione derivatives as promising scaffold of antitumor agents” (Eur J Med Chem, 2015).

What was measured:
Format in all cases: functional
[1] = Cytotoxicity against human melanoma cells assessed as growth inhibition after 48 hrs by SRB assay; conditions: Melanoma cell
How it was run: (§1)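 Values come from the NCI-60 five-dose panel (0.01–100 µM). The subpanel MID is the mean GI50 over the lines of that tumour subpanel. The selectivity ratio is the full-panel MID divided by the subpanel MID; 3–6 is rated moderate and >6 high.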

[2] = tested on: UACC-257; test: Cytotoxicity against human UACC257 cells after 48 hrs by SRB assay; conditions: UACC-257, 48 h
How it was run: (§2)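 NCI-60 five-dose study run by NCI DTP at 0.01, 0.1, 1, 10 and 100 µM. Percentage growth at each level was plotted against log10 concentration for each line, and GI50, TGI and LC50 were read from the dose-response curves.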

[3] = tested on: HOP-62; test: Cytotoxicity against human HOP62 cells after 48 hrs by SRB assay; conditions: HOP-62, 48 h
How it was run: (§3)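 NCI-60 human tumour cell panel screen, second stage, run by the NCI Developmental Therapeutics Program. Compounds were tested at five concentrations (0.01, 0.1, 1, 10 and 100 μM). Percentage growth was plotted against log10 concentration for each cell line. GI50, TGI and LC50 were taken from these dose-response curves.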

[4] = tested on: 786-0; test: Cytotoxicity against human 786-0 cells after 48 hrs by SRB assay; conditions: 786-0, 48 h; how it was run: as §3
[5] = tested on: OVCAR-5; test: Cytotoxicity against human OVCAR5 cells after 48 hrs by SRB assay; conditions: OVCAR-5, 48 h
How it was run: (§4)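 Second-stage NCI-60 panel run by the NCI Developmental Therapeutics Program, covering nine tumour subpanels. Five concentrations were tested: 0.01, 0.1, 1, 10 and 100 μM. Percentage growth at each level was plotted against log10 drug concentration. GI50, TGI and LC50 were read from these dose-response curves. Subpanel MID values were divided into the full-panel MID to give selectivity ratios.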

[6] = tested on: NCI-H522; test: Cytotoxicity against human NCI-H522 cells after 48 hrs by SRB assay; conditions: NCI-H522, 48 h; how it was run: as §4
[7] = Cytotoxicity against human renal cancer cells assessed as growth inhibition after 48 hrs by SRB assay; conditions: Cancer cell lines; how it was run: as §1
[8] = tested on: SN12C; test: Cytotoxicity against human SN12C cells after 48 hrs by SRB assay; how it was run: as §4
[9] = tested on: NCI/ADR-RES; test: Cytotoxicity against human NCI/ADR-RES cells after 48 hrs by SRB assay; how it was run: as §4
[10] = tested on: Malme-3M; test: Cytotoxicity against human MALME-3M cells after 48 hrs by SRB assay; how it was run: as §3
[11] = tested on: U-251; test: Cytotoxicity against human U251 cells after 48 hrs by SRB assay; conditions: U-251, 48 h; how it was run: as §2
[12] = Cytotoxicity against human breast cancer cells assessed as growth inhibition after 48 hrs by SRB assay; conditions: Cancer cell lines; how it was run: as §1
[13] = Cytotoxicity against human EKVX cells after 48 hrs by SRB assay; how it was run: as §3
[14] = tested on: SF-539; test: Cytotoxicity against human SF539 cells after 48 hrs by SRB assay; conditions: SF-539, 48 h; how it was run: as §4
[15] = tested on: SNB-75; test: Cytotoxicity against human SNB75 cells after 48 hrs by SRB assay; conditions: SNB-75, 48 h; how it was run: as §2
[16] = Cytotoxicity against human leukemia cells assessed as growth inhibition after 48 hrs by SRB assay; conditions: Leukemia cell; how it was run: as §1
[17] = tested on: A549; test: Cytotoxicity against human A549 cells after 48 hrs by SRB assay; conditions: A549, 48 h; how it was run: as §3
[18] = tested on: SW-620; test: Cytotoxicity against human SW620 cells after 48 hrs by SRB assay; conditions: SW-620, 48 h; how it was run: as §2
[19] = tested on: SF-295; test: Cytotoxicity against human SF295 cells after 48 hrs by SRB assay; conditions: SF-295, 48 h; how it was run: as §4
[20] = tested on: HCC 2998; test: Cytotoxicity against human HCC2998 cells after 48 hrs by SRB assay; conditions: HCC 2998, 48 h; how it was run: as §3
[21] = tested on: HT-29; test: Cytotoxicity against human HT-29 cells after 48 hrs by SRB assay; conditions: HT-29, 48 h; how it was run: as §3
[22] = tested on: OVCAR-4; test: Cytotoxicity against human OVCAR4 cells after 48 hrs by SRB assay; conditions: OVCAR-4, 48 h; how it was run: as §4
[23] = tested on: KM12; test: Cytotoxicity against human KM12 cells after 48 hrs by SRB assay; conditions: KM12, 48 h; how it was run: as §3
[24] = tested on: SR; test: Cytotoxicity against human SR cells after 48 hrs by SRB assay; how it was run: as §2
[25] = tested on: DU-145; test: Cytotoxicity against human DU145 cells after 48 hrs by SRB assay; conditions: DU-145, 48 h; how it was run: as §3
[26] = tested on: OVCAR-3; test: Cytotoxicity against human OVCAR3 cells after 48 hrs by SRB assay; conditions: OVCAR-3, 48 h; how it was run: as §4
[27] = tested on: UO-31; test: Cytotoxicity against human UO31 cells after 48 hrs by SRB assay; conditions: UO-31, 48 h; how it was run: as §2
[28] = tested on: NCI-H226; test: Cytotoxicity against human NCI-H226 cells after 48 hrs by SRB assay; conditions: NCI-H226, 48 h; how it was run: as §4
[29] = tested on: UACC-62; test: Cytotoxicity against human UACC62 cells after 48 hrs by SRB assay; conditions: UACC-62, 48 h; how it was run: as §2
[30] = tested on: MOLT-4; test: Cytotoxicity against human MOLT4 cells after 48 hrs by SRB assay; conditions: MOLT-4, 48 h; how it was run: as §4
[31] = tested on: T47D; test: Cytotoxicity against human T47D cells after 48 hrs by SRB assay; how it was run: as §2
[32] = read-out: LC50 (the source's name)

## O=C1c2ccccc2C(=O)c2c1cc(Sc1ccc(F)cc1F)c1nsnc21
[1]
  GI50: 2.12 µM
[2]
  GI50: 1.59 µM
  LC50: 18 µM
  TGI: 4.64 µM
[3]
  GI50: 1.82 µM
  LC50: 6.01 µM
  TGI: 3.3 µM
[4]
  GI50: 1.85 µM
  LC50 (concentration killing 50% of cells): 6.75 µM
  TGI: 3.53 µM
[5]
  GI50: 8.18 µM
  LC50: 63.3 µM
  TGI: 24 µM
[6]
  GI50: 3.76 µM
  LC50 (concentration giving 50% net cell kill): 37.1 µM
  TGI: 12.4 µM
[7]
  GI50: 2.53 µM
[8]
  GI50: 1.64 µM
  TGI: 4.96 µM
[8]; [32]
  CC50: 19.4 µM
[9]
  GI50: 1.74 µM
  LC50 (concentration killing 50% of cells): > 100 µM
  TGI: 4.59 µM
[10]
  GI50: 3.26 µM
  LC50: 41.7 µM
  TGI: 8.65 µM
[11]
  GI50: 1.9 µM
  LC50: 9.94 µM
  TGI: 4.35 µM
[12]
  GI50: 1.77 µM
[13]
  GI50: 20.8 µM
  LC50: > 100 µM
  TGI: 66.5 µM
[14]
  GI50: 2.08 µM
  LC50: 8.63 µM
  TGI: 4.24 µM
[15]
  GI50: 1.57 µM
  LC50 (concentration killing 50% of cells): 13.1 µM
  TGI: 4.22 µM
[16]
  GI50: 2.16 µM
[17]
  GI50: 14.9 µM
  LC50 (concentration killing 50% of cells): > 100 µM
  TGI: 42.4 µM
[18]
  GI50: 3.99 µM
  LC50 (50% lethal concentration): 69.5 µM
  TGI: 16.3 µM
[19]
  GI50: 9 µM
  LC50: > 100 µM
  TGI: 44.2 µM
[20]
  GI50: 11.3 µM
  LC50: 56.4 µM
  TGI: 25.3 µM
[21]
  GI50: 8.72 µM
  LC50: > 100 µM
  TGI: 36.3 µM
[22]
  GI50: 0.34 µM
  LC50: 4.18 µM
  TGI: 1.38 µM
[23]
  GI50: 9.91 µM
  LC50 (concentration killing 50% of cells): > 100 µM
  TGI: 77.3 µM
[24]
  GI50: 2.97 µM
  LC50: 52.7 µM
  TGI: 9.06 µM
[25]
  GI50: 6.3 µM
  LC50: 45 µM
  TGI: 18.7 µM
[26]
  GI50: 1.82 µM
  TGI: 3.44 µM
[26]; [32]
  CC50: 6.52 µM
[27]
  GI50: 3.03 µM
  LC50: 42.6 µM
  TGI: 15 µM
[28]
  GI50: 3.09 µM
  LC50 (concentration killing 50% of starting cells): 59.1 µM
  TGI: 11.1 µM
[29]
  GI50: 1.73 µM
  LC50: 12.9 µM
  TGI: 4.37 µM
[30]
  GI50: 1.11 µM
  LC50: > 100 µM
  TGI: 5.46 µM
[31]
  GI50: 0.86 µM
  LC50 (concentration killing 50% of cells): 7.02 µM
  TGI: 2.57 µM
